Screening data (PubChem BioAssay)
Compounds with a hit are over-represented: about 3.1% of the library has one in this group of screens.
Calb FLC – C. albicans growth inhibition with fluconazole, primary screen, CaCi-2 strain, Alamar Blue fluorescence. C. albicans CaCi-2 (fluconazole-resistant clinical isolate) + fluconazole, 48 h. growth inhibition, % (no concentration beside the values). hit rate 0.57% among 300,000. AID 1979, 2009;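 active means growth inhibition above about 58% in most replicates, limit read from the data, passing the limit was not always enough; inconclusive means exactly half the replicates above a set limit; inactive means most replicates below a set limit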;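 further: all wells also contain fluconazole at 8 µg/ml as a sub-toxic cotreatment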
H9c2 TAG inh – inhibitors of triacylglycerol accumulation, primary screen, cell-based, uHTS, fluorescence, H9c2; H9c2 cells, Nile Red lipid (TAG) fluorescence; cells loaded with 200 µM oleic acid; inhibition, % at 12.5 µM; hit rate 0.66% among 230,000;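 active means pattern-corrected inhibition of lipid staining of at least 50% with the nuclear-stain viability signal not falling by more than 50%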
T cruzi inh – inhibitors of intracellular T. cruzi growth, primary screen, luminescence, NIH3T3 host cells. T. cruzi beta-gal in NIH3T3, 90 h. inhibition, % (concentration not given with the values). hit rate 1.4% among 300,000;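 active means mean inhibition across valid replicates above about 55%, limit read from the data; inconclusive means mean below that limit but half or more replicates reach it; inactive means mean below it, under half of replicates reach it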;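 further: signal also drops with host cell toxicity which is not excluded here; higher percent means less beta-gal luminescence so fewer parasites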
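Test system: β-gal T. cruzi (Tulahuen C4) inside NIH/3T3 cells / Quantity: 5,000 cells/well / Measured by: luminescence from GalScreen with 0.05% NP40, read after 60 min / Medium: DMEM plus 2% FBS / Measure: parasite load inhibition, % / Reagent: Tulahuen C4 trypomastigotes, 5000/well / Schedule: co-culture of at least 90 h after 3 h attachment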
CSC inhib – cancer stem cell viability inhibitors, primary screen, luminescence; cancer stem cell-like cells viability; inhibition, % at 7.5 µM; hit rate 1.1% among 300,000; AID 2717, 2010; in the data active means inhibition above about 75%; inconclusive means no clear call, values can overlap the other calls; tested in HMLE shEcad cells
Beta cell apopt – inhibitors of cytokine-induced beta cell apoptosis, primary screen, luminescence; INS-1E cytokine-induced death, ATP luminescence, 48 h; percent of positive-control rescue, neutral wells zero; protection from apoptosis, % (concentration not given with the values); hit rate 0.8% among 300,000; AID 435005, 2010;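 active means Every replicate reaches about 75%, or at least half do and their mean reaches it too, limit read from the data; inconclusive means At least half of replicates reach the limit but their mean does not; inactive means Under half of replicates reach the limit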;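 further: higher means more ATP so stronger rescue from cytokine killing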
Bfl-1 A1 inh – caspase 3/7 activation in MEF A1-2A-BIM cells, primary screen, A1 inhibitor project, cell-based, luminescence, HTS; AID 2462, 2010; Caspase-Glo 3/7 luminescence, 3 h; percent of clofoctol response, vehicle zero; caspase activation, % (no concentration beside the values); hit rate 0.066% among 330,000;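 active means over half of replicate activation scores above 10%, or exactly half above 10 with the replicate mean above 10; inconclusive means replicate mean below 10 yet half the replicates above 10; inactive means over half of replicates below 10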
A number is an active result; i = inactive; ? = inconclusive; nt = no result given.

SMILES	Calb FLC	H9c2 TAG inh	T cruzi inh	CSC inhib	Beta cell apopt	Bfl-1 A1 inh
CC(C)c1ccc2[nH]c(O)c(N=NC(=O)c3cccc(S(=O)(=O)N4CCCCC4)c3)c2c1	i	nt	69.0	i	i	i
Cc1ccc(-c2ccc(/C=N/NC(N)=S)o2)cc1	i	i	i	i	i	i
O=C(/C=C(\c1ccc(Cl)cc1)n1cncn1)c1ccc(Cl)cc1	i	nt	65	i	i	i
Oc1ccc(N2CCN(C(c3cccnc3)c3nnnn3Cc3ccccc3)CC2)cc1 (stereo unspecified)	i	nt	?	i	i	i
COc1ccc(Cn2c(=S)[nH]c3cc(C(=O)N4CCN(c5ccccc5)CC4)ccc3c2=O)cc1	i	nt	i	i	i	i
ON=C1c2cc(OCCN3CCCCC3)ccc2-c2ccc(OCCN3CCCCC3)cc21	i	i	61	i	i	i
Cc1sc2ncnc(N3CCC(C(=O)Nc4sc5c(c4C(N)=O)CCC(C)C5)CC3)c2c1C (stereo unspecified)	nt	i	nt	nt	i	i
Cc1c(CCOC(=O)c2cc([N+](=O)[O-])cc([N+](=O)[O-])c2)sc[n+]1CC(=O)c1ccccc1	i	i	69.4	i	i	i
Cc1ccccc1Oc1cc(-n2ncc(Cl)c(Cl)c2=O)ncn1	nt	nt	nt	108	99	i
CCOC(=O)C1=C(C)Nc2ccccc2N=C1NC(=O)C1CCN(C(=O)c2ccccc2C)CC1	nt	i	nt	i	i	i
COc1cc(C(=O)N/N=C(\Cc2ncc[nH]2)c2ccccc2)cc(OC)c1OC	i	i	nt	91	i	i
Nc1nonc1-n1nnc(C(=O)N/N=C/c2cc(Br)ccc2O)c1CNc1ccccc1	88	nt	59	97	97	i
C/C(CC(C)(C)c1ccccc1)=N\NS(=O)(=O)c1ccccc1	i	i	i	i	i	i
Oc1ccc(Cl)cc1Cc1cc(Cl)ccc1O	nt	i	i	114	i	i
O=C(Nc1ccc(Cl)cc1)c1nc[nH]c1C(=O)NCCCNC(=O)c1[nH]cnc1C(=O)Nc1ccc(Cl)cc1	nt	nt	nt	nt	i	12.9
O=c1[nH]c(CN2CCN(c3ccccn3)CC2)nc2c(Br)cc(Br)cc12	i	i	i	81.0	i	i
Cc1ccn2c(=O)nc(SCC(=O)N3N=C(c4cccs4)CC3c3ccc(F)cc3)nc2c1 (stereo unspecified)	i	i	59	i	i	i
CC(C)Nc1ncnc2c1ncn2[C@H]1CN(CCN2CCOCC2)C[C@@H](CO)O1	nt	i	nt	nt	nt	nt
CCOc1ccc(C(C)=O)cc1COC(=O)c1ccccc1C(=O)N(C)Cc1ccccc1	nt	i	nt	nt	nt	nt
O=C(Cc1c(Cl)cccc1Cl)Nc1ccncc1Cl	i	nt	i	i	i	i
CCc1ccc(-c2cc(C(F)(F)F)n3nc(C(=O)Nc4c(C)nn(Cc5ccccc5Cl)c4C)cc3n2)s1	i	nt	i	nt	i	i
CC(=O)Oc1c(Cl)cc(N(C(C)=O)S(=O)(=O)c2ccccc2)c2ccccc12	i	i	i	i	95	i
CC1(C)Cc2c(c(N3CCOCC3)nc3sc4c(NCc5ccccc5)nnnc4c23)CS1	i	nt	61.6	i	i	i
CCCCN(C)CCCNC(=O)c1ccc2c(c1)N(CC)C(=O)c1ccccc1S2=O (stereo unspecified)	i	nt	60.7	i	i	i
COc1cc(CN2CCCC(CO)(Cc3cccc(Cl)c3)C2)cc2c1OCO2 (stereo unspecified)	i	i	55	i	i	i
SMILES	Calb FLC	H9c2 TAG inh	T cruzi inh	CSC inhib	Beta cell apopt	Bfl-1 A1 inh
CC(C)Oc1ccc(C(=O)/C=C2/C(=O)Nc3ccccc32)cc1	i	nt	i	101.5	i	i
Cc1ccc(S(=O)(=O)N/N=C/c2ccc(C#N)cc2)cc1	i	nt	i	i	i	i
NS(=O)(=O)c1ccc(NC(=O)c2ccc(S(=O)(=O)N3CCCCCC3)cc2)cc1	nt	i	nt	i	i	i
Cc1cc(C)c(-c2cc(NC(=O)COC(=O)c3ccc(NC(=O)CC#N)cc3)n(-c3ccccc3)n2)cc1C	i	i	i	i	i	i
Cc1cccc(NC(=O)c2nc[nH]c2C(=O)N[C@@H](C)c2ccccc2)c1	nt	i	nt	78.0	i	i
CC(=O)N(c1ccccc1Cl)S(=O)(=O)c1ccc(Cl)cc1	i	i	i	i	i	i
CCC(CC)c1nnc(NC(=O)Cc2c[nH]c3ccccc23)s1	nt	i	nt	nt	nt	nt
COc1ccc(C)cc1NC(=S)NNC(=O)c1ccccc1Cl	nt	nt	nt	i	i	i
CCC1CSC(Nc2ccc(C(=O)/C=C/c3ccc(Br)cc3)cc2)=N1 (stereo unspecified)	?	i	i	79	i	i
Cc1cc(C)nc(NC(=NCCc2c[nH]c3ccccc23)NC(=O)C(C)(C)C)n1	i	i	60.8	i	i	i
COC(=O)C1=C(C)Nc2nnnn2C1c1cccnc1 (stereo unspecified)	i	nt	i	i	i	i
CCCCN(C)C(=O)c1ccc2c(c1)N(CC)C(=O)c1ccccc1S2=O (stereo unspecified)	i	nt	i	i	i	?
Cc1ccc(S(=O)(=O)NCC(=O)OC(C)C(=O)NC2CCCCC2C)cc1C (stereo unspecified)	nt	i	nt	nt	nt	nt
CCc1ccc(NC(=O)[C@H](Cc2ccccc2)NC(=O)C2CCN(C(=O)[C@@H](N)CC(C)C)CC2)cc1	i	nt	i	i	nt	i
CCCCn1c(SCC(=O)NC2CCCC2)nnc1-c1ccco1	i	nt	i	nt	i	i
CCN1CCN(c2ccc(S(=O)(=O)N3CCCCC3)cc2NC(=O)c2cccc(C(F)(F)F)c2)CC1	i	i	68	i	i	i
Cc1onc(-c2ccccc2)c1-c1nnc(CN2CCN(S(=O)(=O)c3ccccc3F)CC2)o1	nt	i	nt	i	i	i
O=C(CC1CC2CCC1C2)NCCc1ccc(Cl)cc1 (stereo unspecified)	i	nt	i	i	84.9	i
CCOC(=O)C1(Cc2ccccc2)C(=O)N(CCCN(C)C)c2ccccc21 (stereo unspecified)	i	i	i	i	i	i
Cc1ccc(CC(=O)Nc2ncc([N+](=O)[O-])s2)cc1	82	i	69	i	i	i
CC(=O)c1ccccc1N(C(=O)c1ccco1)C(C(=O)NC1CCCC1)c1ccc(C)cc1 (stereo unspecified)	i	nt	i	nt	i	i
Cc1cc2nc3c(=O)n(CCc4ccccc4)c(=O)[nH]c3nc2cc1N	i	i	56	i	i	i
CCN1C(=O)/C(=C\c2nc3ccccc3c(=O)n2-c2ccccc2)c2ccccc21	i	i	i	nt	nt	i
COc1ccc(C)cc1NC(=S)NNC(=O)c1c(Br)cnn1C	72	i	i	i	i	i
O=S(=O)(Nc1nc(-c2ccccc2)cs1)c1cc(Cl)ccc1Cl	96	nt	i	i	i	i
